Experimental data taken from ChEMBL document CHEMBL4680081, “Synthesis, photophysical properties and biological evaluation of β-alkylaminoporphyrin for photodynamic therapy” (Bioorg Med Chem, 2016).
Calls of active or inactive are those of the source. The calls are words filed in the database; no cut-off is given here.

Legend:
[1] = Absorption property of the compound in DMSO assessed as soret band maximum absorption wavelength by UV-visible spectrophotometric method; type: physicochemical
In short: (§1)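 UV–visible absorption spectra recorded in DMSO at concentrations 1, 2, 4, 6, 8, 10 µM, with the concentration dependence used to follow aggregation.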

[2] = Emission property of the compound in DMSO assessed as maximum excited state emission wavelength at 4 uM by fluorescence spectrophotometric method; type: physicochemical
In short: (§2)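 Fluorescence spectra recorded on a spectrofluorometer with slits of 1 nm for excitation and 1 or 2 nm for emission.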

[3] = Absorption property of the compound in DMSO assessed as Q band wavelength molar absorption coefficient by UV-visible spectrophotometric method; type: physicochemical; in short: as §1
[4] = Emission property of the compound in DMSO assessed as stokes shift by fluorescence spectrophotometric method; type: physicochemical; in short: as §2
[5] = Absorption property of the compound in DMSO assessed as soret band absorption coefficient by UV-visible spectrophotometric method; type: physicochemical; in short: as §1
[6] = Induction of singlet oxygen generation in DMF solution assessed as singlet oxygen quantum yield irradiated with 650 nanometer laser light by DPBF-based assay; type: functional
[7] = Drug localization in nuclear membrane of human HeLa cells at 5 uM incubated for 4 hrs in dark by Hoechst 33342 staining based confocal fluorescence microscopy; type: ADME, cell membranes
In short: (§3)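 HeLa cells at 1 × 10^5 cells/mL on poly-L-lysine coverslips for 24 h, then 5 µM drug for 4 h in the dark at 37 °C. Nuclei were stained with Hoechst 33342 for 10 min at 37 °C, and cells fixed in 4% paraformaldehyde at 4 °C for 30 min. Confocal imaging: drug excited at 417 nm, emission 600–700 nm; Hoechst excited at 350 nm, emission 450–500 nm.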

[8] = Dark toxicity in human HeLa cells assessed as reduction in cell viability after 24 hrs by MTT assay; type: cell-based
In short: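 HeLa cells in DMEM with 10% FBS (37 °C, 5% CO2) were seeded at 2 × 10^4 cells/well and attached for 24 h. Compound at a range of final concentrations was taken up for 24 h in the dark, cells were washed with PBS and left unirradiated. MTT viability was read 24 h later as % survival normalised to no-drug cells. Triplicate experiments.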

[9] = Absorption property of the compound in DMSO assessed as Q band molar attenuation coefficient by UV-visible spectrophotometric method; type: physicochemical; in short: as §1
[10] = test system: HeLa; assay: Photodynamic antitumor activity against human HeLa cells xenografted in BALB/c nude mouse assessed as reduction in tumor volume at 5 mg/kg, iv followed by laser light irradiation at 100 J/cm2
[11] = Absorption property of the compound in DMSO assessed as soret band wavelength molar absorption coefficient by UV-visible spectrophotometric method; type: physicochemical; in short: as §1
[12] = test system: HeLa; assay: Phototoxicity against human HeLa cells assessed as reduction in cell viability preincubated for 24 hrs followed by irradiated with 16 J/cm2 of 650 nanometer laser light measured after 24 hrs by MTT assay; type: functional, cell-based; settings: light or radiation study
In short: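 HeLa cells at 2 × 10^4 cells/well were attached for 24 h and given compound at a range of final concentrations for 24 h in the dark. After two PBS washes, cells were irradiated with a 650 nm Nd:YAG laser (doses 0–16 J/cm²). MTT viability was read 24 h later as % survival normalised to no-drug cells. Triplicate experiments.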

[13] = Drug localization in cytoplasm of human HeLa cells at 5 uM incubated for 4 hrs in dark by Hoechst 33342 staining based confocal fluorescence microscopy; type: ADME, subcellular; in short: as §3
[14] = Absorption property of the compound in DMSO assessed as Q band absorption coefficient by UV-visible spectrophotometric method; type: physicochemical; in short: as §1
[15] = Absorption property of the compound in DMSO assessed as Q band maximum absorption wavelength by UV-visible spectrophotometric method; type: physicochemical; in short: as §1
[16] = Emission property of the compound in DMSO assessed as maximum emission wavelength at 4 uM by fluorescence spectrophotometric method; type: physicochemical; in short: as §2

| Structure (SMILES) | Activity [1] [nm] | Activity [2] [nm] | Activity [3] [nm] | Activity [4] [nm] | Activity [5] | Drug uptake [7] | Activity [9] | Activity [11] [nm] | Drug uptake [13] | Activity [14] | Activity [15] [nm] | Activity [16] [nm] | Activity [6] | IC50 at 24 h [8] [µM] | Activity [10] | IC50 [12] [µM] |
| --- | --- | --- | --- | --- | --- | --- | --- | --- | --- | --- | --- | --- | --- | --- | --- | --- |
| COc1ccc(-c2c3nc(c(-c4ccc(OC)cc4)c4ccc([nH]4)c(-c4ccc(OC)cc4)c4nc(c(-c5ccc(OC)cc5)c5ccc2[nH]5)C=C4N2CCCC2)C=C3)cc1 | 417 | 417 | 668 | 15 | 13.43 10^4/M/cm | Active | 0.54 10^4/M/cm | 535 | Active | 0.68 10^4/M/cm | 603 | 683 | 0.56 | 387 | Active | 4.38 |
| Cc1ccc(-c2c3nc(c(-c4ccc(C)cc4)c4ccc([nH]4)c(-c4ccc(C)cc4)c4nc(c(-c5ccc(C)cc5)c5ccc2[nH]5)C=C4N2CCCC2)C=C3)cc1 | 414 | 414 | 666 | 4 | 16.52 10^4/M/cm |  | 0.34 10^4/M/cm | 531 |  | 0.58 10^4/M/cm | 602 | 671 | 0.54 | 280 |  | 5.33 |
| COC(C)c1c(C)c2cc3nc(cc4[nH]c(cc5nc(cc1[nH]2)C(C)=C5C(C)O)c(C)c4CCC(=O)O)C(CCC(=O)O)=C3C (centres undefined) |  |  |  |  |  |  |  |  |  |  |  |  | 0.18 | 345 |  | 9.46 |

Continued, in another order:

| Activity [1] [nm] | Activity [2] [nm] | Activity [3] [nm] | Activity [4] [nm] | Activity [5] | Drug uptake [7] | Activity [9] | Activity [11] [nm] | Drug uptake [13] | Activity [14] | Activity [15] [nm] | Activity [16] [nm] | Structure (SMILES) | Activity [6] | IC50 at 24 h [8] [µM] | Activity [10] | IC50 [12] [µM] |
| --- | --- | --- | --- | --- | --- | --- | --- | --- | --- | --- | --- | --- | --- | --- | --- | --- |
| 412 | 412 | 650 | 19 | 8.32 10^4/M/cm |  | 0.16 10^4/M/cm | 524 |  | 0.27 10^4/M/cm | 596 | 669 | C1=Cc2nc1c(-c1ccccc1)c1ccc([nH]1)c(-c1ccccc1)c1nc(c(-c3ccccc3)c3ccc([nH]3)c2-c2ccccc2)C(N2CCCCC2)=C1 | 0.19 | 110 |  | 5.56 |
| 417 | 417 | 650 | 13 | 16.08 10^4/M/cm |  | 0.56 10^4/M/cm | 522 |  | 0.69 10^4/M/cm | 596 | 663 | C1=Cc2nc1c(-c1ccccc1)c1ccc([nH]1)c(-c1ccccc1)c1nc(c(-c3ccccc3)c3ccc([nH]3)c2-c2ccccc2)C(N2CCOCC2)=C1 | 0.25 | 93.4 |  | 5.06 |
| 412 | 412 | 648 | 17 | 14.75 10^4/M/cm |  | 0.67 10^4/M/cm | 521 |  | 0.73 10^4/M/cm | 594 | 665 | Clc1ccc(-c2c3nc(c(-c4ccc(Cl)cc4)c4ccc([nH]4)c(-c4ccc(Cl)cc4)c4nc(c(-c5ccc(Cl)cc5)c5ccc2[nH]5)C=C4N2CCCC2)C=C3)cc1 | 0.2 | 81.6 |  | 6.43 |
| 412 | 412 | 664 | 1 | 14.53 10^4/M/cm |  | 0.25 10^4/M/cm | 528 |  | 0.44 10^4/M/cm | 601 | 665 | C1=Cc2nc1c(-c1ccccc1)c1ccc([nH]1)c(-c1ccccc1)c1nc(c(-c3ccccc3)c3ccc([nH]3)c2-c2ccccc2)C(N2CCCC2)=C1 | 0.43 | 172 |  | 4.56 |
